Reference: ChEMBL document CHEMBL4689842, “EUbOPEN Chemogenomics Library wave 1” (2021)

Tested on: Fibroblast
Experiment: Multiplex assay against human fibroblast
Assay type: toxicity, cell-based
In short: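 Live cells were stained at seeding with Hoechst33342, BioTracker Green Microtubule Cytoskeleton Dye, MitoTracker Red and Annexin V Alexa Fluor 680. Following compound addition, they were imaged on a CQ1 microscope at 37°C and 5% CO2 and gated by CellPathfinder machine learning into Hoechst high-intensity objects or normal cells, with normal cells split into healthy, pyknosed or fragmented nuclei and pyknosed cells into mitotic or apoptotic. Tubulin, mitochondrial-mass and membrane-permeability phenotypes are per cents of healthy-nucleus cells.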

[1] = 12 h, 1 µM, compound concentration 1 uM, replicate 1
[2] = 12 h, 1 µM, compound concentration 1 uM, replicate 2
[3] = 12 h, 10 µM, compound concentration 10 uM, replicate 1
[4] = 12 h, 10 µM, compound concentration 10 uM, replicate 2
[5] = 24 h, 1 µM, compound concentration 1 uM, replicate 1
[6] = 24 h, 1 µM, compound concentration 1 uM, replicate 2
[7] = 24 h, 10 µM, compound concentration 10 uM, replicate 1
[8] = 24 h, 10 µM, compound concentration 10 uM, replicate 2
[9] = 48 h, 1 µM, compound concentration 1 uM, replicate 1
[10] = 48 h, 1 µM, compound concentration 1 uM, replicate 2
[11] = 48 h, 10 µM, compound concentration 10 uM, replicate 1
[12] = 48 h, 10 µM, compound concentration 10 uM, replicate 2

SMILES: CC(C)(O)CNc1ncc(-c2ccnc(Nc3ccnc(Cl)c3)n2)c(CC2CC2)n1
- Population Apoptotic (%) [1]: 59%
- Population Fragmented Nuclei (%) [1]: 27%
- Population Healthy Nuclei (%) [1]: 46%
- Population Hoechst High Intensity Objects (%) [1]: 14%
- Population Membrane Permeable-Phenotype (%) [1]: 35%
- Population Mitochondria Different-Phenotype (%) [1]: 6%
- Population Mitotic Cells (%) [1]: 40%
- Population Normal (%) [1]: 85%
- Population Pyknosed Nuclei (%) [1]: 25%
- Population Tubulin-Different-Phenotype (%) [1]: 54%
- Total Cell Count [1]: 121
- Population Apoptotic (%) [2]: 9%
- Population Fragmented Nuclei (%) [2]: 9%
- Population Healthy Nuclei (%) [2]: 78%
- Population Hoechst High Intensity Objects (%) [2]: 5%
- Population Membrane Permeable-Phenotype (%) [2]: 5%
- Population Mitochondria Different-Phenotype (%) [2]: 17%
- Population Mitotic Cells (%) [2]: 90%
- Population Normal (%) [2]: 94%
- Population Pyknosed Nuclei (%) [2]: 12%
- Population Tubulin-Different-Phenotype (%) [2]: 14%
- Total Cell Count [2]: 97
- Population Apoptotic (%) [3]: 58%
- Population Fragmented Nuclei (%) [3]: 32%
- Population Healthy Nuclei (%) [3]: 24%
- Population Hoechst High Intensity Objects (%) [3]: 7%
- Population Membrane Permeable-Phenotype (%) [3]: 18%
- Population Mitochondria Different-Phenotype (%) [3]: 45%
- Population Mitotic Cells (%) [3]: 41%
- Population Normal (%) [3]: 92%
- Population Pyknosed Nuclei (%) [3]: 43%
- Population Tubulin-Different-Phenotype (%) [3]: 90%
- Total Cell Count [3]: 97
- Population Apoptotic (%) [4]: 15%
- Population Fragmented Nuclei (%) [4]: 10%
- Population Healthy Nuclei (%) [4]: 64%
- Population Membrane Permeable-Phenotype (%) [4]: 28%
- Population Mitochondria Different-Phenotype (%) [4]: 96%
- Population Mitotic Cells (%) [4]: 84%
- Population Pyknosed Nuclei (%) [4]: 26%
- Population Tubulin-Different-Phenotype (%) [4]: 100%
- Total Cell Count [4]: 93
- Population Apoptotic (%) [5]: 53%
- Population Fragmented Nuclei (%) [5]: 35%
- Population Healthy Nuclei (%) [5]: 51%
- Population Hoechst High Intensity Objects (%) [5]: 10%
- Population Membrane Permeable-Phenotype (%) [5]: 31%
- Population Mitochondria Different-Phenotype (%) [5]: 0%
- Population Mitotic Cells (%) [5]: 46%
- Population Normal (%) [5]: 90%
- Population Pyknosed Nuclei (%) [5]: 12%
- Population Tubulin-Different-Phenotype (%) [5]: 53%
- Total Cell Count [5]: 130
- Population Apoptotic (%) [6]: 20%
- Population Fragmented Nuclei (%) [6]: 11%
- Population Healthy Nuclei (%) [6]: 74%
- Population Hoechst High Intensity Objects (%) [6]: 4%
- Population Membrane Permeable-Phenotype (%) [6]: 10%
- Population Mitochondria Different-Phenotype (%) [6]: 20%
- Population Mitotic Cells (%) [6]: 80%
- Population Normal (%) [6]: 95%
- Population Pyknosed Nuclei (%) [6]: 15%
- Population Tubulin-Different-Phenotype (%) [6]: 16%
- Total Cell Count [6]: 136
- Population Apoptotic (%) [7]: 63%
- Population Fragmented Nuclei (%) [7]: 20%
- Population Healthy Nuclei (%) [7]: 32%
- Population Hoechst High Intensity Objects (%) [7]: 8%
- Population Membrane Permeable-Phenotype (%) [7]: 28%
- Population Mitochondria Different-Phenotype (%) [7]: 60%
- Population Mitotic Cells (%) [7]: 36%
- Population Normal (%) [7]: 91%
- Population Pyknosed Nuclei (%) [7]: 47%
- Population Tubulin-Different-Phenotype (%) [7]: 89%
- Total Cell Count [7]: 95
- Population Apoptotic (%) [8]: 47%
- Population Fragmented Nuclei (%) [8]: 14%
- Population Healthy Nuclei (%) [8]: 40%
- Population Hoechst High Intensity Objects (%) [8]: 14%
- Population Membrane Permeable-Phenotype (%) [8]: 47%
- Population Mitochondria Different-Phenotype (%) [8]: 89%
- Population Mitotic Cells (%) [8]: 52%
- Population Normal (%) [8]: 85%
- Population Pyknosed Nuclei (%) [8]: 44%
- Population Tubulin-Different-Phenotype (%) [8]: 100%
- Total Cell Count [8]: 105
- Population Apoptotic (%) [9]: 100%
- Population Fragmented Nuclei (%) [9]: 51%
- Population Healthy Nuclei (%) [9]: 46%
- Population Hoechst High Intensity Objects (%) [9]: 18%
- Population Membrane Permeable-Phenotype (%) [9]: 27%
- Population Mitochondria Different-Phenotype (%) [9]: 3%
- Population Mitotic Cells (%) [9]: 0%
- Population Normal (%) [9]: 81%
- Population Tubulin-Different-Phenotype (%) [9]: 24%
- Total Cell Count [9]: 143
- Population Apoptotic (%) [10]: 50%
- Population Fragmented Nuclei (%) [10]: 18%
- Population Healthy Nuclei (%) [10]: 78%
- Population Hoechst High Intensity Objects (%) [10]: 10%
- Population Membrane Permeable-Phenotype (%) [10]: 22%
- Population Mitochondria Different-Phenotype (%) [10]: 1%
- Population Mitotic Cells (%) [10]: 50%
- Population Normal (%) [10]: 89%
- Population Pyknosed Nuclei (%) [10]: 2%
- Population Tubulin-Different-Phenotype (%) [10]: 40%
- Total Cell Count [10]: 84
- Population Apoptotic (%) [11]: 54%
- Population Fragmented Nuclei (%) [11]: 49%
- Population Healthy Nuclei (%) [11]: 29%
- Population Hoechst High Intensity Objects (%) [11]: 15%
- Population Membrane Permeable-Phenotype (%) [11]: 12%
- Population Mitochondria Different-Phenotype (%) [11]: 41%
- Population Mitotic Cells (%) [11]: 45%
- Population Normal (%) [11]: 84%
- Population Pyknosed Nuclei (%) [11]: 21%
- Population Tubulin-Different-Phenotype (%) [11]: 93%
- Total Cell Count [11]: 123
- Population Apoptotic (%) [12]: 29%
- Population Fragmented Nuclei (%) [12]: 23%
- Population Healthy Nuclei (%) [12]: 58%
- Population Hoechst High Intensity Objects (%) [12]: 9%
- Population Membrane Permeable-Phenotype (%) [12]: 7%
- Population Mitochondria Different-Phenotype (%) [12]: 51%
- Population Mitotic Cells (%) [12]: 70%
- Population Normal (%) [12]: 90%
- Population Pyknosed Nuclei (%) [12]: 17%
- Population Tubulin-Different-Phenotype (%) [12]: 96%
- Total Cell Count [12]: 106
